Source: article PMC3148296 (Molecular pharmaceutics, 2011)

Legend:
4T1 tumors = test: In vivo photosensitizing; parameters: species or system BALB/c mice; conditions: 10 mice/group
Outline: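 BALB/c mice received 1 × 10⁶ 4T1 cells s.c. in 50 μL PBS at the right shoulder. Treatment began at a mean tumor volume of 62.5 mm³ (50–70). Test compound given i.v. Unanesthetized, restrained mice were irradiated at 665 nm (1 cm² spot, 135 J/cm², 75 mW/cm²). Mice were checked daily for regrowth; volume = (L × W²)/2; mice euthanized at 400 mm³.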

[1] = tested on: 4T1 cells (αvβ3 positive); test: In vitro photosensitizing; assay type: cell-based, Mouse; conditions: 4T1, 2 h incubation, 665 nm light 0-2 J/cm2, MTT 48 h later
Outline: (§1)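 Cells kept at 37°C in 5% CO₂ in medium with 10% FBS (4T1: RPMI-1640; A431: DMEM high glucose). Plated at 3000 cells/well and allowed to attach for 3 h. Test compound added at variable concentrations for 2 h in the dark, then replaced with drug-free medium. Irradiated with a 665 nm dye laser at 3.2 mW/cm². After 48 h in the dark: MTT for 4 h, DMSO, A570. Survival given as % of dark control; mean of 3 experiments, 6 wells each, SD.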

U87 cells = test: In vitro cell uptake by flow cytometry; assay type: cell-based, Human
[2] = tested on: A431 cells (αvβ3 negative); test: In vitro photosensitizing; assay type: cell-based, Human; conditions: A431, 2 h incubation, 665 nm light 0-2 J/cm2, MTT 48 h later
Outline: as §1

4T1 cells = test: In vitro cell uptake by flow cytometry; assay type: cell-based, Mouse; conditions: 4T1, 2 h post incubation
Solubility in solvents = assay type: physicochemical
[3] = 0.25 μmol/kg, light at 24 h post injection

With “3-(1′-hexyloxyethyl)-3-devinylpyropheophorbide-a [HPPH]” the “tumor cure at day 60” value (4T1 tumors; [3]) was “did not produce any cures”, the “tumor cure at day 60” value (4T1 tumors; 0.47 μmol/kg, light at 4 h post injection) was “no cures” and the “mice tumor-free on day 60” value (4T1 tumors; light at 24 h post injection, Figure 7B) was 4/10.

In the case of “3-devinyl-3-{1′-(hexyloxy)ethyl}pyropheophorbide-a–cyclo(RGDfK) conjugate [conjugate 7]”, the “in vitro PDT efficacy among HPPH and conjugates 7, 8, 10” value [1] is reported as “most effective”, the “cell uptake among conjugates 7, 8 and 10” value (U87 cells; U87, 400 nM and 800 nM, 2 h and 4 h post-incubation, flow cytometry) is reported as “highest uptake” and the “cell uptake at 4 h versus 2 h incubation” value (U87 cells; U87, Figure S10) is reported as “significantly more at 4h”. The “tumor cure at day 60” value (4T1 tumors; [3]) was “did not produce any cures”, the “mice tumor-free on day 60” value (4T1 tumors; light at 2 h post injection, Figure 7A) was 8/10 and the “in vitro phototoxicity compared to HPPH” value [2] was “less effective”. For the same substance, the “cell uptake compared with HPPH” value (4T1 cells) was “comparable”.

In the case of “HPPH–cyclo(RGDfK) conjugate [conjugate 8]”, the “dissolution in common polar solvents” value (Solubility in solvents) is reported as “unsuccessful” and the “solubility in DMSO” value (Solubility in solvents) is reported as “partly soluble”.
